Source: ChEMBL document CHEMBL5058577, “EUbOPEN Chemogenomics Library 2 (Multiplex)” (2022)

Test system: HEK-293T
Experiment: Multiplex assay against HEK293T
Assay type: toxicity, cell-based
Conditions: human
How it was run: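 Live cells carried four stains from seeding: Hoechst33342, BioTracker Green Microtubule Cytoskeleton Dye, MitoTracker Red and Annexin V Alexa Fluor 680. They were imaged on a CQ1 microscope at 37°C and 5% CO2 after compound addition. Using CellPathfinder machine-learning gating, cells were split into Hoechst high-intensity objects or normal cells, normal cells into healthy, pyknosed or fragmented nuclei, and pyknosed cells into mitotic or apoptotic; tubulin, mitochondrial-mass and membrane-permeability phenotypes are per cents of healthy-nucleus cells.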

[1] = 12 h, 1 µM, compound concentration 1 uM, replicate 1
[2] = 12 h, 1 µM, compound concentration 1 uM, replicate 2
[3] = 12 h, 10 µM, compound concentration 10 uM, replicate 1
[4] = 12 h, 10 µM, compound concentration 10 uM, replicate 2
[5] = 24 h, 1 µM, compound concentration 1 uM, replicate 1
[6] = 24 h, 1 µM, compound concentration 1 uM, replicate 2
[7] = 24 h, 10 µM, compound concentration 10 uM, replicate 1
[8] = 24 h, 10 µM, compound concentration 10 uM, replicate 2
[9] = 48 h, 1 µM, compound concentration 1 uM, replicate 1
[10] = 48 h, 1 µM, compound concentration 1 uM, replicate 2
[11] = 48 h, 10 µM, compound concentration 10 uM, replicate 1
[12] = 48 h, 10 µM, compound concentration 10 uM, replicate 2

## O=C1COc2nccc(-c3ccccc3F)c2CN1Cc1cc(C(F)(F)F)cc(C(F)(F)F)c1
[1]
  Population Apoptotic (%): 31%
  Population Fragmented Nuclei (%): 8%
  Population Healthy Nuclei (%): 80%
  Population Hoechst High Intensity Objects (%): 5%
  Population Membrane Permeable-Phenotype (%): 0%
  Population Mitochondria Different-Phenotype (%): 41%
  Population Mitotic Cells (%): 68%
  Population Normal (%): 94%
  Population Pyknosed Nuclei (%): 10%
  Population Tubulin-Different-Phenotype (%): 27%
  Total Cell Count: 397
[2]
  Population Apoptotic (%): 51%
  Population Fragmented Nuclei (%): 4%
  Population Healthy Nuclei (%): 83%
  Population Hoechst High Intensity Objects (%): 10%
  Population Mitochondria Different-Phenotype (%): 67%
  Population Mitotic Cells (%): 48%
  Population Normal (%): 89%
  Population Pyknosed Nuclei (%): 11%
  Population Tubulin-Different-Phenotype (%): 20%
  Total Cell Count: 333
[3]
  Population Apoptotic (%): 38%
  Population Fragmented Nuclei (%): 10%
  Population Healthy Nuclei (%): 76%
  Population Hoechst High Intensity Objects (%): 9%
  Population Membrane Permeable-Phenotype (%): 0%
  Population Mitochondria Different-Phenotype (%): 67%
  Population Mitotic Cells (%): 61%
  Population Normal (%): 90%
  Population Pyknosed Nuclei (%): 13%
  Population Tubulin-Different-Phenotype (%): 68%
  Total Cell Count: 475
[4]
  Population Apoptotic (%): 57%
  Population Fragmented Nuclei (%): 8%
  Population Healthy Nuclei (%): 79%
  Population Hoechst High Intensity Objects (%): 5%
  Population Mitochondria Different-Phenotype (%): 76%
  Population Mitotic Cells (%): 42%
  Population Normal (%): 94%
  Population Pyknosed Nuclei (%): 12%
  Population Tubulin-Different-Phenotype (%): 39%
  Total Cell Count: 382
[5]
  Population Apoptotic (%): 21%
  Population Fragmented Nuclei (%): 8%
  Population Healthy Nuclei (%): 84%
  Population Hoechst High Intensity Objects (%): 3%
  Population Membrane Permeable-Phenotype (%): 0%
  Population Mitochondria Different-Phenotype (%): 32%
  Population Mitotic Cells (%): 78%
  Population Normal (%): 96%
  Population Pyknosed Nuclei (%): 7%
  Population Tubulin-Different-Phenotype (%): 23%
  Total Cell Count: 517
[6]
  Population Apoptotic (%): 59%
  Population Fragmented Nuclei (%): 5%
  Population Healthy Nuclei (%): 87%
  Population Hoechst High Intensity Objects (%): 8%
  Population Mitochondria Different-Phenotype (%): 39%
  Population Mitotic Cells (%): 40%
  Population Normal (%): 91%
  Population Pyknosed Nuclei (%): 6%
  Population Tubulin-Different-Phenotype (%): 12%
  Total Cell Count: 428
[7]
  Population Apoptotic (%): 52%
  Population Fragmented Nuclei (%): 10%
  Population Healthy Nuclei (%): 76%
  Population Hoechst High Intensity Objects (%): 5%
  Population Membrane Permeable-Phenotype (%): 0%
  Population Mitochondria Different-Phenotype (%): 71%
  Population Mitotic Cells (%): 47%
  Population Normal (%): 94%
  Population Pyknosed Nuclei (%): 13%
  Population Tubulin-Different-Phenotype (%): 68%
  Total Cell Count: 520
[8]
  Population Apoptotic (%): 36%
  Population Fragmented Nuclei (%): 7%
  Population Healthy Nuclei (%): 79%
  Population Mitochondria Different-Phenotype (%): 72%
  Population Mitotic Cells (%): 63%
  Population Pyknosed Nuclei (%): 12%
  Population Tubulin-Different-Phenotype (%): 44%
  Total Cell Count: 492
[9]
  Population Apoptotic (%): 27%
  Population Fragmented Nuclei (%): 13%
  Population Healthy Nuclei (%): 80%
  Population Hoechst High Intensity Objects (%): 2%
  Population Membrane Permeable-Phenotype (%): 0%
  Population Mitochondria Different-Phenotype (%): 29%
  Population Mitotic Cells (%): 72%
  Population Normal (%): 97%
  Population Pyknosed Nuclei (%): 6%
  Population Tubulin-Different-Phenotype (%): 14%
  Total Cell Count: 743
[10]
  Population Apoptotic (%): 38%
  Population Fragmented Nuclei (%): 9%
  Population Healthy Nuclei (%): 81%
  Population Hoechst High Intensity Objects (%): 4%
  Population Mitochondria Different-Phenotype (%): 23%
  Population Mitotic Cells (%): 61%
  Population Normal (%): 95%
  Population Pyknosed Nuclei (%): 8%
  Population Tubulin-Different-Phenotype (%): 12%
  Total Cell Count: 574
[11]
  Population Apoptotic (%): 44%
  Population Fragmented Nuclei (%): 13%
  Population Healthy Nuclei (%): 75%
  Population Hoechst High Intensity Objects (%): 3%
  Population Membrane Permeable-Phenotype (%): 0%
  Population Mitochondria Different-Phenotype (%): 63%
  Population Mitotic Cells (%): 55%
  Population Normal (%): 96%
  Population Pyknosed Nuclei (%): 11%
  Population Tubulin-Different-Phenotype (%): 46%
  Total Cell Count: 713
[12]
  Population Apoptotic (%): 56%
  Population Fragmented Nuclei (%): 11%
  Population Healthy Nuclei (%): 80%
  Population Hoechst High Intensity Objects (%): 2%
  Population Mitochondria Different-Phenotype (%): 51%
  Population Mitotic Cells (%): 43%
  Population Normal (%): 97%
  Population Pyknosed Nuclei (%): 7%
  Population Tubulin-Different-Phenotype (%): 25%
  Total Cell Count: 669
